Source: ChEMBL document CHEMBL1821673, “Development of β-amino alcohol derivatives that inhibit Toll-like receptor 4 mediated inflammatory response as potential antiseptics” (J Med Chem, 2011)
Active and inactive are the calls of the source. The calls are words filed in the database; no cut-off is given here.

What was measured:
[1] = target: T1, Toll-like receptor 4 (Homo sapiens, UniProt O00206); assay: Inhibition of LPS-induced TLR4 activation in human whole blood assessed as reduction in plasma IL-8 level at 250 uM preincubated for 5 to 10 mins
T1 sequence (O00206 whole entry): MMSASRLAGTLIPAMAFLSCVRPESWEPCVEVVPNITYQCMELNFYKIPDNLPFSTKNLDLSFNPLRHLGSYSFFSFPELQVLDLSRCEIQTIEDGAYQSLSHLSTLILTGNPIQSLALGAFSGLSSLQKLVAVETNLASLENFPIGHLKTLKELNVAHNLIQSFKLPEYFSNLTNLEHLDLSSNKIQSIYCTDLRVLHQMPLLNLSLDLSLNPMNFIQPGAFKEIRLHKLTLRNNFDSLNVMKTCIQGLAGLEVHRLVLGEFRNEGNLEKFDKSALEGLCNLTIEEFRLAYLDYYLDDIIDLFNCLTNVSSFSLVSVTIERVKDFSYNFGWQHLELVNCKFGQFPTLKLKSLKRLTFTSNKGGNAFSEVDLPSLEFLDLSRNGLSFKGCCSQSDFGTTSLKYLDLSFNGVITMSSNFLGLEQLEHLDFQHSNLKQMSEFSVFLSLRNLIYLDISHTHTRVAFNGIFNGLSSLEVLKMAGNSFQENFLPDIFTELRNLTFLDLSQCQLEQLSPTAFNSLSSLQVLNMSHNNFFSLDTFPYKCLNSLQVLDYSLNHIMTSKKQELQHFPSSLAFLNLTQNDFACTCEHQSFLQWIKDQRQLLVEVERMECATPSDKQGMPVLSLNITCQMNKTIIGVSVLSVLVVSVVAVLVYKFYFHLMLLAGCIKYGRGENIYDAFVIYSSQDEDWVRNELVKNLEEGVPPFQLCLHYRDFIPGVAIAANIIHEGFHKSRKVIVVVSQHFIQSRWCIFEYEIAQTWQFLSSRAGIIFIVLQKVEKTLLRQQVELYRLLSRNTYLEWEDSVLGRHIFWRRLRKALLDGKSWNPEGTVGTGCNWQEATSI
Method in brief: (§1)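 Fresh human blood anticoagulated with lepirudin, preincubated with compound 5–10 min at 37 °C, then stimulated with 100 ng/mL ultrapure E. coli 0111:B4 LPS, rotating 2 h at 37 °C. Stopped with EDTA 10 mM final; plasma TNF-α, IL-8 and IL-6 measured by singleplex Bio-plex, expressed as % of LPS without inhibitor. n = 3 or 9, paired two-sided t-test.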

[2] = tested on: Liver microsomes; assay: Intrinsic clearance in human liver microsomes at 1 uM after 60 mins by LC-MS/MS analysis; type: ADME, Microsome; conditions: 1 h
Method in brief: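 1 µM in <0.25% DMSO, 37 °C, human liver microsomes 0.5 mg/mL protein, started with cofactors. Time points 0, 10, 20, 30 and 60 min; NADPH addition confirmed by fluorimetry. LC-MS/MS peak-area ratio to internal standard; CLint = k/P.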

[3] = target: T1, Toll-like receptor 4; assay: Inhibition of LPS-induced TLR4 activation in human whole blood assessed as inhibition of IL-6 release preincubated for 5 to 10 mins; method in brief: as §1
[4] = target: Platelet-derived growth factor receptor beta (Homo sapiens) (UniProt P09619); assay: Inhibition of PDGFRB at 28 uM by luciferase fragment complementation assay
Sequence of Platelet-derived growth factor receptor beta (Homo sapiens) (P09619 whole entry, the tested form may be a part): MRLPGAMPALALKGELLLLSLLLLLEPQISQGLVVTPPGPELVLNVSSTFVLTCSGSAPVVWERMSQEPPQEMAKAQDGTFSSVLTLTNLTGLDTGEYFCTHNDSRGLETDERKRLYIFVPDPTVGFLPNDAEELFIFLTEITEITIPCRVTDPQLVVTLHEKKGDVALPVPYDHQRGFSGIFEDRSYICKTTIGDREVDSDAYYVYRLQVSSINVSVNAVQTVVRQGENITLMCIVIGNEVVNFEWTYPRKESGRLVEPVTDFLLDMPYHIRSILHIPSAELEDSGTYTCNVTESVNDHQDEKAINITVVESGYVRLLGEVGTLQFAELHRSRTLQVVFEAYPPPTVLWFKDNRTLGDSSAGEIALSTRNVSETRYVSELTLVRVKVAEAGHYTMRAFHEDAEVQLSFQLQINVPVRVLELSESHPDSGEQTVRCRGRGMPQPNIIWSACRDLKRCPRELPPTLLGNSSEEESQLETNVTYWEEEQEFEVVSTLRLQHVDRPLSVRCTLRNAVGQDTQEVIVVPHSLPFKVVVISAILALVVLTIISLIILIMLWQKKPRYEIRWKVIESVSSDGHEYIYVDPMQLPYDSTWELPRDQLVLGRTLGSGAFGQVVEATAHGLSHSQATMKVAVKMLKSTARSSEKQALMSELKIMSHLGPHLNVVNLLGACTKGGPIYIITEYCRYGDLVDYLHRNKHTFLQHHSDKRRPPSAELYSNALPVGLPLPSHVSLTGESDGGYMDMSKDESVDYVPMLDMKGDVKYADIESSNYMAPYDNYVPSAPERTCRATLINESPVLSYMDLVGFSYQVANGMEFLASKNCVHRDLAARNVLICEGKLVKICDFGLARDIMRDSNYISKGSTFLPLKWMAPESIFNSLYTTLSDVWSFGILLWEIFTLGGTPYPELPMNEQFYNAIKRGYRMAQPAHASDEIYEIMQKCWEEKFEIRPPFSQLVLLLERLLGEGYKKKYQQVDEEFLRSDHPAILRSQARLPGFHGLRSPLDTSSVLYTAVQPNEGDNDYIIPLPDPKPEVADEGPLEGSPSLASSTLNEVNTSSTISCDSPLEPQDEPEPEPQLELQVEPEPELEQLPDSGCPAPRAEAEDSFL

[5] = target: Proto-oncogene tyrosine-protein kinase Src (Homo sapiens) (UniProt P12931); assay: Inhibition of SRC at 28 uM by luciferase fragment complementation assay
Sequence of Proto-oncogene tyrosine-protein kinase Src (Homo sapiens) (P12931 2-536 limits assumed): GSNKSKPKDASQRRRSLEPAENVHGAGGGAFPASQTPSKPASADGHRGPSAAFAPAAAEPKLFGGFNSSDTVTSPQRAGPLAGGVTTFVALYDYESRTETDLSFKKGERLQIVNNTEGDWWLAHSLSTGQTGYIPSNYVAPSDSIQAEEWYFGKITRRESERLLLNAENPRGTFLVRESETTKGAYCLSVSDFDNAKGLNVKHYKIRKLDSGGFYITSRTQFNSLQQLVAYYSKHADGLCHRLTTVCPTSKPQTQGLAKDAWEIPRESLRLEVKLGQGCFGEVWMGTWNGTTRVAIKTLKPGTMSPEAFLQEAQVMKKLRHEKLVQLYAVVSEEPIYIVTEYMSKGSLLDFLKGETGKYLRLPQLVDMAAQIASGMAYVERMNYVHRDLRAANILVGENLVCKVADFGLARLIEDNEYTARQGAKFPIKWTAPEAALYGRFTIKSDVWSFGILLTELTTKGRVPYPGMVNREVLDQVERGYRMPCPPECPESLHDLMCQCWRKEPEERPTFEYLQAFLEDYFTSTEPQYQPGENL

[6] = tested on: Liver; assay: Intrinsic clearance in rat liver S9 fractions at 1 uM after 60 mins by LC-MS/MS analysis; type: ADME, subcellular, S9 fraction; conditions: s9, 1 h
Method in brief: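 1 µM in <0.25% DMSO, 37 °C, pooled rat or human S9 at 1 mg/mL, with 1 mM each of NADPH, UDPGA, PAPS and GSH. Sampled at 0, 10, 20, 30 and 60 min; peak-area ratio to internal standard by LC-MS/MS without a standard curve. CLint = k/P.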

[7] = target: T1, Toll-like receptor 4; assay: Inhibition of LPS-induced TLR4 activation in human whole blood assessed as inhibition of IL-6 release at 250 uM preincubated for 5 to 10 mins; method in brief: as §1
[8] = target: T1, Toll-like receptor 4; assay: Inhibition of LPS-induced TLR4 activation in human whole blood assessed as inhibition of IL-8 release preincubated for 5 to 10 mins; method in brief: as §1
[9] = target: Calcium/calmodulin-dependent protein kinase type 1 (Homo sapiens) (UniProt Q14012); assay: Inhibition of CAMK1 at 28 uM by luciferase fragment complementation assay
Sequence of Calcium/calmodulin-dependent protein kinase type 1 (Homo sapiens) (Q14012 whole entry, looked up, the tested form may be a part): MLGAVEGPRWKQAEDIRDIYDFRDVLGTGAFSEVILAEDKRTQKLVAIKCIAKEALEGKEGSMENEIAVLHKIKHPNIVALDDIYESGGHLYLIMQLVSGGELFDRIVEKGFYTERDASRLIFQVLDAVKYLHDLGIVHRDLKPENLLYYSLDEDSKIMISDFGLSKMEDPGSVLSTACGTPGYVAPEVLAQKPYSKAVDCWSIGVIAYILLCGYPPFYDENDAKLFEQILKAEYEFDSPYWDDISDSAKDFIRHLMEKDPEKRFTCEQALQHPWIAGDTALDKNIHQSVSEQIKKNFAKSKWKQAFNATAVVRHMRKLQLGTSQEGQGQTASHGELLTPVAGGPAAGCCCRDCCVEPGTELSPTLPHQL

[10] = target: Serine/threonine-protein kinase PAK 1 (Homo sapiens) (UniProt Q13153); assay: Inhibition of PAK1 at 28 uM by luciferase fragment complementation assay
Sequence of Serine/threonine-protein kinase PAK 1 (Homo sapiens) (Q13153 whole entry, the tested form may be a part): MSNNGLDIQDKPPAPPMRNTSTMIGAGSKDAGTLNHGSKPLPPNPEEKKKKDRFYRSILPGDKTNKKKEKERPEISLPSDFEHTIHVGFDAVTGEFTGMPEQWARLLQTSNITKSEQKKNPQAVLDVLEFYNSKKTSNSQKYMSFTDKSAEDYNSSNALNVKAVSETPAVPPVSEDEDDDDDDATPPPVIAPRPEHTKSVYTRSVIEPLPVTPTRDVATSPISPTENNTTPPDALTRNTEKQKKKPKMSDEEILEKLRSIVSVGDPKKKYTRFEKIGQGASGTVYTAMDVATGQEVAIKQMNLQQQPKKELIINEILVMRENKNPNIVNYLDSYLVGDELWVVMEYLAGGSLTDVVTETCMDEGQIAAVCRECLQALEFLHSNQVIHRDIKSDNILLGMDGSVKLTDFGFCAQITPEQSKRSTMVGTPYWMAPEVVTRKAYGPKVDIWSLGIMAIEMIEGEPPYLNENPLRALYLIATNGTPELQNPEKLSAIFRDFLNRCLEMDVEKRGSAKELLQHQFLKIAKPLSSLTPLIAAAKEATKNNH

Which results are given for `CCOc1ccc(OCC(O)CN(C)Cc2c(C)nn(Cc3ccccc3Cl)c2C)cc1` (racemic)?
inhibition [1]: 65%; CL [2]: > 700 µL/min/mg; IC50 [3]: 318 µM; inhibition [3]: Dose-dependent effect; inhibition [4]: ≤ 27%; inhibition [5]: ≤ 27%; CL [6]: > 350 µL/min/mg; inhibition [7]: inactive; IC50 [8]: 111 µM; inhibition [8]: Dose-dependent effect; inhibition [9]: ≤ 27%; inhibition [10]: ≤ 27%
